According to ChEMBL document CHEMBL2390820, “3-Biphenylimidazo[1,2-a]pyridines or [1,2-b]pyridazines and analogues, novel Flaviviridae inhibitors” (Eur J Med Chem, 2013):
Values after ≈ are worked out from the molar mass of the structure shown.

Columns and labels:
[1] = Selectivity index, ratio of CC50 for MDBK cells to EC50 for BVDV NADL infected in MDBK cells
How it was run: (§1)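 Selectivity index is the ratio of CC50 from the 3-day MTS/PMS proliferation assay to EC50 in the same cell line. For Huh 5-2 the EC50 is from the luciferase replicon assay; for MDBK it is from the MTS CPE assay.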

[2] = Cytotoxicity against MDBK cells assessed as growth inhibition after 3 days by MTS assay; assay type: cell-based, Bos taurus; settings: cattle
How it was run: (§2)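 MDBK or Huh 5-2 cells were seeded at 5 × 10³/well in MEM-FCS, with serial compound dilutions added 24 h later. Cells proliferated 3 days at 37 °C, then metabolic activity was read by MTS/PMS. CC50 is the concentration inhibiting proliferation of exponentially growing cells by 50%, by linear interpolation.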

Hepatitis C virus = experiment: Antiviral activity against HCV genotype 1b infected in Huh5-2 cells assessed as inhibition of viral replication after 4 days by luciferase reporter gene assay; assay type: functional, organism-based, Hepacivirus hominis, Huh-5-2; settings: for EC50: Hepatitis C virus, genotype 1b, Huh-5-2, 96 h
How it was run: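 Huh 5-2 cells carrying the HCV subgenomic luciferase replicon were seeded at 5 × 10³/well with compound and incubated 4 days at 37 °C. Medium was removed and luciferase activity quantified. EC50 is the minimum concentration reducing replicon-driven luciferase signal by 50%.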

[3] = (§3) Antiviral activity against BVDV NADL infected in MDBK cells assessed as inhibition of virus-induced cytopathic effect formation after 5 days by MTS assay; assay type: functional, cell-based, Bovine viral diarrhea virus 1-NADL; settings: Bovine viral diarrhea virus isolates and strains, 120 h
How it was run: (§4)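 MDBK cells were seeded at 5 × 10³/well in MEM-FCS and held 24 h at 37 °C, 5% CO₂. Medium was replaced with 5-fold serial compound dilutions, then BVDV inoculum was added at MOI 2. CPE was read by MTS as OD at 490 nm. EC50 is the concentration giving 50% protection against virus-induced CPE, by linear interpolation.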

[4] = Cytotoxicity against human Huh5-2 cells assessed as growth inhibition after 3 days by MTS assay; assay type: cell-based, Huh-5-2; how it was run: as §2
[5] = Selectivity index, ratio of CC50 for Huh5-2 cells to EC50 for HCV genotype 1b infected in Huh5-2 cells; set-up: species or system Huh-5-2; how it was run: as §1
[6] = Antiviral activity against BVDV NADL infected in MDBK cells assessed as inhibition of progeny infectious viral particle production; assay type: functional, cell-based, Bovine viral diarrhea virus 1-NADL; settings: Bovine viral diarrhea virus isolates and strains
[7] = Antiviral activity against LZ37-resistant BVDV NADL assessed as inhibition of viral replication; assay type: functional, Bovine viral diarrhea virus 1-NADL
How it was run: (§5)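 MDBK cells were seeded at 5 × 10³/well in MEM-FCS and held 24 h at 37 °C in 5% CO₂. Medium was replaced with 5-fold serial compound dilutions, then BVDV NADL (drug-selected resistant variant) at MOI 2. CPE was read by the MTS method at OD 490 nm, and % CPE was calculated. EC50 is the concentration giving 50% protection from virus-induced CPE, by linear interpolation.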

[8] = Antiviral activity against BVDV NADL infected in MDBK cells assessed as inhibition of viral RNA synthesis by RT-qPCR analysis; assay type: functional, cell-based, Bovine viral diarrhea virus 1-NADL; settings: Bovine viral diarrhea virus isolates and strains
[9] = system: Bovine viral diarrhea virus 1-NADL; experiment: Selectivity ratio of EC50 for BPIP-resistant BVDV NADL to EC50 for wild type BVDV NADL; assay type: functional
[10] = system: Bovine viral diarrhea virus 1-NADL; experiment: Selectivity ratio of EC50 for LZ37-resistant BVDV NADL to EC50 for wild type BVDV NADL; assay type: functional
[11] = system: Bovine viral diarrhea virus 1-NADL; experiment: Selectivity ratio of EC50 for AG110-resistant BVDV NADL to EC50 for wild type BVDV NADL; assay type: functional
[12] = Selectivity index, ratio of CC50 for MDBK cells to EC50 for BVDV NADL infected in MDBK cells assessed as inhibition of progeny infectious viral particle production
MDBK = experiment: as §3; assay type: functional, cell-based; settings: Bovine viral diarrhea virus 1-NADL; how it was run: as §4
[13] = Antiviral activity against BPIP-resistant BVDV NADL assessed as inhibition of viral replication; assay type: functional, Bovine viral diarrhea virus 1-NADL; how it was run: as §5
[14] = system: Bovine viral diarrhea virus 1-NADL; experiment: Selectivity ratio of EC50 for LZ37-resistant BVDV NADL to EC50 for AG110-resistant BVDV NADL; assay type: functional
[15] = Antiviral activity against AG110-resistant BVDV NADL assessed as inhibition of viral replication; assay type: functional, Bovine viral diarrhea virus 1-NADL; how it was run: as §5
[16] = Selectivity index, ratio of CC50 for MDBK cells to EC50 for BVDV NADL infected in MDBK cells assessed as inhibition of viral RNA synthesis
[17] = Selectivity ratio of EC50 for BVDV NADL infected in MDBK cells assessed as inhibition of progeny infectious viral particle production to EC50 for BVDV NADL infected in MDBK cells assessed as inhibition of viral RNA synthesis; assay type: functional, Bovine viral diarrhea virus 1-NADL

| Structure (SMILES) | EC50 (Hepatitis C virus) [µg/mL] | Ratio CC50/EC50 [1] | CC50 at 72 h [2] [µg/mL] | EC50 [3] [µg/mL] | CC50 at 72 h [4] [µg/mL] | Ratio CC50/EC50 [5] | also measured |
| --- | --- | --- | --- | --- | --- | --- | --- |
| CC(C)(C)c1nc2ccc(-c3ccsc3)nn2c1-c1cccc(-c2ccoc2)c1 | 8.7 (≈ 21.8 µM) | 2.7 | 4.5 (≈ 11.3 µM) | 1.7 (≈ 4.26 µM) | 55.1 (≈ 138 µM) | 6.3 |  |
| COc1ccccc1-c1nc2ccc(-c3ccsc3)cn2c1-c1cccc(-c2ccccc2)c1 | 17.5 (≈ 38.2 µM) | >1.5 | > 100 | 68.6 (≈ 150 µM) | 56.8 (≈ 124 µM) | 3.3 |  |
| CC(C)(C)c1nc2ccc(-c3ccsc3)nn2c1-c1cccc(-c2cccc(O)c2)c1 | 3.9 (≈ 9.16 µM) | >26.7 | > 100 | 3.7 (≈ 8.69 µM) | 20 (≈ 47 µM) | 5.2 |  |
| COc1ccc(-c2cccc(-c3c(-c4ccc(F)cc4)nc4ccccn34)c2)cc1 | 1.63 (≈ 4.13 µM) | >36 | > 100 | 2.8 (≈ 7.1 µM) | 34.8 (≈ 88.2 µM) | 21.3 |  |
| Fc1ccc(-c2nc3ccc(-c4ccsc4)nn3c2-c2ccc(-c3ccccc3)cc2)cc1 | > 112 | >1 | > 50 | > 50 | > 112 | >1 |  |
| COc1ccc(-c2nc3ccc(-c4ccsc4)cn3c2-c2cccc(-c3ccccc3)c2)cc1 | 56.8 (≈ 124 µM) | >4.4 | > 100 | 22.7 (≈ 49.5 µM) | > 109 | >1.9 |  |
| Fc1ccc(-c2nc3ccc(Sc4ccccc4)cn3c2-c2cccc(-c3ccccc3)c2)cc1 | > 106 | >50 | > 100 | 2 (≈ 4.23 µM) | > 106 | >1 | EC50 [6]: 8 µg/mL (≈ 16.9 µM); EC50 [7]: 8.8 µg/mL (≈ 18.6 µM); EC50 [8]: 2.7 µg/mL (≈ 5.71 µM); Ratio EC50 [9]: 1.5; Ratio EC50 [10]: 2.2; Ratio EC50 [11]: 0.9; Ratio CC50/EC50 [12]: 19; inhibition (MDBK): Dose-dependent effect; EC50 [13]: 6 µg/mL (≈ 12.7 µM); Ratio EC50 [14]: 2; EC50 [15]: 3.9 µg/mL (≈ 8.25 µM); Ratio CC50/EC50 [16]: 37; Ratio EC50 [17]: 2 |
| COc1ccccc1-c1nc2ccc(-c3ccsc3)nn2c1-c1cccc(-c2ccccc2)c1 | 14.7 (≈ 32 µM) | 3.1 | 10.4 (≈ 22.6 µM) | 3.4 (≈ 7.4 µM) | 97.4 (≈ 212 µM) | 6.6 |  |
| Fc1ccc(-c2nc3ccc(-c4ccccc4)nn3c2-c2cccc(-c3ccccc3)c2)cc1 | 11.3 (≈ 25.6 µM) | 20 | 25 (≈ 56.6 µM) | 1.23 (≈ 2.79 µM) | 15.9 (≈ 36 µM) | 1.4 |  |
| Fc1ccc(-c2nc3ccc(-c4ccccc4)cn3c2-c2cccc(-c3ccccc3)c2)cc1 | 52.2 (≈ 118 µM) | >4 | > 50 | 12 (≈ 27.2 µM) | 56.8 (≈ 129 µM) | 1.09 |  |

The next lines start with results.

| EC50 (Hepatitis C virus) [µg/mL] | Structure (SMILES) | Ratio CC50/EC50 [1] | CC50 at 72 h [2] [µg/mL] | EC50 [3] [µg/mL] | CC50 at 72 h [4] [µg/mL] | Ratio CC50/EC50 [5] | also measured |
| --- | --- | --- | --- | --- | --- | --- | --- |
| 10.3 (≈ 26.9 µM) | Fc1ccc(-c2cccc(-c3c(-c4ccc(F)cc4)nc4ccccn34)c2)cc1 | 1.4 | 5.4 (≈ 14.1 µM) | 3.9 (≈ 10.2 µM) | 54.5 (≈ 143 µM) | 5.3 |  |
| > 112 | Fc1ccc(-c2nc3ccc(-c4ccsc4)cn3c2-c2cccc(-c3ccccc3)c2)cc1 | >45 | > 33 | 0.74 (≈ 1.66 µM) | > 112 | >1 |  |
| 19.2 (≈ 54.2 µM) | Fc1ccc(-c2nc3ccccn3c2-c2cccc(-c3ccoc3)c2)cc1 | 3.2 | 5.6 (≈ 15.8 µM) | 1.7 (≈ 4.8 µM) | 66.2 (≈ 187 µM) | 3.4 |  |
| 4.8 (≈ 10.1 µM) | COc1ccccc1-c1nc2ccc(-c3ccsc3)nn2c1-c1cccc(-c2ccccc2O)c1 | 12 | 16.2 (≈ 34.1 µM) | 1.36 (≈ 2.86 µM) | > 205 | >43 | inhibition (INH) (Hepatitis C virus): 60% |
| 6.7 (≈ 14.9 µM) | Fc1ccc(-c2nc3ccc(N4CCOCC4)cn3c2-c2ccc(-c3ccccc3)cc2)cc1 | >1 | > 50 | > 50 | 15.6 (≈ 34.7 µM) | 2.3 |  |
| 20.2 (≈ 55.3 µM) | Fc1ccc(-c2nc3ccccn3c2-c2cccc(-c3ccncc3)c2)cc1 | 7.1 | 7 (≈ 19.2 µM) | 0.98 (≈ 2.68 µM) | 45.5 (≈ 125 µM) | 2.3 |  |
